Assay results reported in ChEMBL document CHEMBL2321836, “Discovery of novel Trypanosoma brucei phosphodiesterase B1 inhibitors by virtual screening against the unliganded TbrPDEB1 crystal structure” (J Med Chem, 2013).

How the values were obtained:
[1] = molecular target: T1, Class 1 phosphodiesterase PDEB1 (Trypanosoma brucei, UniProt Q8WQX9); test: Inhibition of Trypanosoma brucei full length PDEB1 expressed in insect SF21 cells using cAMP as substrate by scintillation proximity assay
T1 sequence (Q8WQX9 whole entry): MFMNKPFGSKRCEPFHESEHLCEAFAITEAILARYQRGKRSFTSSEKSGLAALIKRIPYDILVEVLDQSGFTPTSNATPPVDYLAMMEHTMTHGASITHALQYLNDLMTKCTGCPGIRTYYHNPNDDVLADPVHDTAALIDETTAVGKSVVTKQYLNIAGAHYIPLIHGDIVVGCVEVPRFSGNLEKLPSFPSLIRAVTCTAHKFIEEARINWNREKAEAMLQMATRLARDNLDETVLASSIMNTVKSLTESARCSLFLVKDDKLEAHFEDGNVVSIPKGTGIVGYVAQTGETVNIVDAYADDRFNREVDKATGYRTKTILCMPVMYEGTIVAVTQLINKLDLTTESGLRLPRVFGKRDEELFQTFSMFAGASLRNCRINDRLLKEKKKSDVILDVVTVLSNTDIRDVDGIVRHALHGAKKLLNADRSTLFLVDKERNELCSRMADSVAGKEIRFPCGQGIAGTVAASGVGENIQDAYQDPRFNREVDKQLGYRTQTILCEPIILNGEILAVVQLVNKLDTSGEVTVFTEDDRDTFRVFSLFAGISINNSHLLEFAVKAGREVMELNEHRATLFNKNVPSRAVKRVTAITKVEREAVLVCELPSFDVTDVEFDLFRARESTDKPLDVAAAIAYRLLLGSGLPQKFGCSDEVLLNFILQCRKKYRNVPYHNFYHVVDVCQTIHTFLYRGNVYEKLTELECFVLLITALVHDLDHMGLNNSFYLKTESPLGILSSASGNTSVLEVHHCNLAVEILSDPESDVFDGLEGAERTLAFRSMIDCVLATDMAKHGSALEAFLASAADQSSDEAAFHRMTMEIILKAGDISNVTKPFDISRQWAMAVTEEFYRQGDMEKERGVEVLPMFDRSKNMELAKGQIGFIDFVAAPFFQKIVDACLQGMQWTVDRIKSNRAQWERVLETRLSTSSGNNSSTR
In short: (§1)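 Full-length enzyme harvested by sonication of supernatants of overexpressing Sf21 cells. Scintillation proximity assay with 0.5 μM cAMP substrate. Enzyme level set so that <20% of cAMP was consumed. Blanks used denatured protein. Run in at least duplicate.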

[2] = molecular target: 3',5'-cyclic-AMP phosphodiesterase 4B (Homo sapiens, UniProt Q07343); test: Inhibition of human full length PDE4B expressed in insect SF21 cells using cAMP as substrate by scintillation proximity assay
In short: as §1, with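 “duplicate. IC50 obtained by a one-site competitive binding fit, with curves assumed to plateau at 100% inhibition.” for “duplicate.”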

[3] = Selectivity ratio of IC50 for Trypanosoma brucei PDEB1 to IC50 for human PDE4B

Sequence of 3',5'-cyclic-AMP phosphodiesterase 4B (Q07343 whole entry): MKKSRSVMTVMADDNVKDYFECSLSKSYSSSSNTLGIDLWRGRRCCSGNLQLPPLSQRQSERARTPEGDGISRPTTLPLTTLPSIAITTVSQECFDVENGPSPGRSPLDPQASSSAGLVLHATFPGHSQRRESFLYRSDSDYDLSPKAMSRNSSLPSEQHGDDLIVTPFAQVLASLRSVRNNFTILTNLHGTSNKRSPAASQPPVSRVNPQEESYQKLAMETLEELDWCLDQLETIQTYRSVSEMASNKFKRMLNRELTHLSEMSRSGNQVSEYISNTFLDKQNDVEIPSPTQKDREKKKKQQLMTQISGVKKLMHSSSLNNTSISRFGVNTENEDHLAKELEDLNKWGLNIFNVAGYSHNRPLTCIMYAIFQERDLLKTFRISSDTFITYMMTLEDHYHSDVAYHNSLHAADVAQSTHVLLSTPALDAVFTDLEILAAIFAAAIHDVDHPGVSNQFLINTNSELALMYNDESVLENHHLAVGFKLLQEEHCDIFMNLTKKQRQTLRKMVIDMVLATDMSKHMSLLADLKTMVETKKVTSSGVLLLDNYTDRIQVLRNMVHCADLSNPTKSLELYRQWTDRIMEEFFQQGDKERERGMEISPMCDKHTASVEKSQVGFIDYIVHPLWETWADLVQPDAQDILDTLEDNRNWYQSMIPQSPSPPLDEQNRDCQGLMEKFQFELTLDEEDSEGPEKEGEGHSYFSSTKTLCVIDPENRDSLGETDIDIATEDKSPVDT

Row | IC50 [1] | IC50 [2] | Ratio IC50 [3] | SMILES
1 | 12 µM | 14 µM |  | O=C(CCCSc1ncnc2sc(-c3ccccc3)cc12)N1CCOCC1
2 | 54 µM | 15 µM | 3.6 | O=C(CCc1nc2ccccc2n(CCc2ccccc2)c1=O)N1CCCCC1
3 | 75 µM | 68 µM |  | O=C(NCc1ccc(Cn2cncn2)cc1)c1ccc2[nH]c3c(c2c1)CCCC3
4 | 13 µM | 5 µM |  | Cc1cc(SCC(=O)c2ccc(O)c(O)c2)n2nc(C)c(-c3ccccc3)c2n1
5 | 41 µM | 16 µM | 2.6 | O=C1c2cccc3cccc(c23)C(=O)N1CCCC(=O)N(Cc1ccco1)C1CC1

Row | SMILES | IC50 [1] | IC50 [2] | Ratio IC50 [3]
6 | CCCn1c(=O)n(C)c(=O)c2c(SCC(=O)c3ccc(Cl)cc3)nc(CC(C)C)nc21 | 10 µM | 26 µM | 0.4
